Structures are written as SMILES. pIC50: −log10 of the molar value.

The values that follow come from ChEMBL document CHEMBL4354819, “Discovery of Novel Small Molecule Dual Inhibitors Targeting Toll-Like Receptors 7 and 8” (J Med Chem, 2019).

What all share (type): cell-based
For experiment [1], the target named is T1, Toll-like receptor 8 (Homo sapiens) (UniProt Q9NR97).
T1 sequence (whole entry): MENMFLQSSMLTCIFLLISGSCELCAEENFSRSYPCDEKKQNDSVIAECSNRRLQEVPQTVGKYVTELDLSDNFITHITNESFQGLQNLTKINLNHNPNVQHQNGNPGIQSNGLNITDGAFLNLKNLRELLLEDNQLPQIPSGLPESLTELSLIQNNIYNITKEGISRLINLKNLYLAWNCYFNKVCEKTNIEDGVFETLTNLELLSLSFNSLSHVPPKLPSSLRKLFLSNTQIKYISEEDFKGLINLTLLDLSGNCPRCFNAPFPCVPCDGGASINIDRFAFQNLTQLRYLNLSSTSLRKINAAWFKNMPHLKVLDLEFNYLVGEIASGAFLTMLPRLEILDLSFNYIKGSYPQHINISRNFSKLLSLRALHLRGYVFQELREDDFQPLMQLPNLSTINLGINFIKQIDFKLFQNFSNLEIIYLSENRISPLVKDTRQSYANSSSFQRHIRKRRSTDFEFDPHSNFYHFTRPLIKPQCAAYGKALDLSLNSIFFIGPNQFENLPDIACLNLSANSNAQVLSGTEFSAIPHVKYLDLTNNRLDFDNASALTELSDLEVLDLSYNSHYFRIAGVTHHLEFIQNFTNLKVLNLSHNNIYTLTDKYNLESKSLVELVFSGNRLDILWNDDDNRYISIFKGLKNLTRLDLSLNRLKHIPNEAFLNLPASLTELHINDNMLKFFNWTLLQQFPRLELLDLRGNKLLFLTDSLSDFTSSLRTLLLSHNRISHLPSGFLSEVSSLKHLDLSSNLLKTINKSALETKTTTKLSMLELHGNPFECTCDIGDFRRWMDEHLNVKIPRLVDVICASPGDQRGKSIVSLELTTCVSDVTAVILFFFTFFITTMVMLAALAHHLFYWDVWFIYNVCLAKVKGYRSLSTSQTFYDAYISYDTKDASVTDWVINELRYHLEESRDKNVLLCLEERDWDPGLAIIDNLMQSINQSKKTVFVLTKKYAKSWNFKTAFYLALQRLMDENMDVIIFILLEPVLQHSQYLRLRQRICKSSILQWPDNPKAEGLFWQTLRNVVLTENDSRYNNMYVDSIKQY
Put plainly: Inhibition of human TLR8 expressed in HEK293 cells assessed as reduction in R848-induced NFkappaB production at 1.5 to 5 uM incubated for 16 hrs by quanti-blue SEAP assay. In a few lines: (§1)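 Selectivity panel in stably transfected HEK 293-Blue cells, each overexpressing one human TLR with an inducible SEAP reporter. Agonists: Pam3CSK4 (TLR1/2), Pam2CSK4 (TLR2/6), poly(I:C) (TLR3), LPS (TLR4), R848 (TLR7/8), ODN 2006 (TLR9). Cells were exposed to compound for 16 h. Activity = (raw − untreated)/(ligand + solvent − untreated), with ligand + solvent set as 100%.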

In experiment [2] the target is T2, Toll-like receptor 7 (Homo sapiens) (UniProt Q9NYK1).
T2 sequence (whole entry): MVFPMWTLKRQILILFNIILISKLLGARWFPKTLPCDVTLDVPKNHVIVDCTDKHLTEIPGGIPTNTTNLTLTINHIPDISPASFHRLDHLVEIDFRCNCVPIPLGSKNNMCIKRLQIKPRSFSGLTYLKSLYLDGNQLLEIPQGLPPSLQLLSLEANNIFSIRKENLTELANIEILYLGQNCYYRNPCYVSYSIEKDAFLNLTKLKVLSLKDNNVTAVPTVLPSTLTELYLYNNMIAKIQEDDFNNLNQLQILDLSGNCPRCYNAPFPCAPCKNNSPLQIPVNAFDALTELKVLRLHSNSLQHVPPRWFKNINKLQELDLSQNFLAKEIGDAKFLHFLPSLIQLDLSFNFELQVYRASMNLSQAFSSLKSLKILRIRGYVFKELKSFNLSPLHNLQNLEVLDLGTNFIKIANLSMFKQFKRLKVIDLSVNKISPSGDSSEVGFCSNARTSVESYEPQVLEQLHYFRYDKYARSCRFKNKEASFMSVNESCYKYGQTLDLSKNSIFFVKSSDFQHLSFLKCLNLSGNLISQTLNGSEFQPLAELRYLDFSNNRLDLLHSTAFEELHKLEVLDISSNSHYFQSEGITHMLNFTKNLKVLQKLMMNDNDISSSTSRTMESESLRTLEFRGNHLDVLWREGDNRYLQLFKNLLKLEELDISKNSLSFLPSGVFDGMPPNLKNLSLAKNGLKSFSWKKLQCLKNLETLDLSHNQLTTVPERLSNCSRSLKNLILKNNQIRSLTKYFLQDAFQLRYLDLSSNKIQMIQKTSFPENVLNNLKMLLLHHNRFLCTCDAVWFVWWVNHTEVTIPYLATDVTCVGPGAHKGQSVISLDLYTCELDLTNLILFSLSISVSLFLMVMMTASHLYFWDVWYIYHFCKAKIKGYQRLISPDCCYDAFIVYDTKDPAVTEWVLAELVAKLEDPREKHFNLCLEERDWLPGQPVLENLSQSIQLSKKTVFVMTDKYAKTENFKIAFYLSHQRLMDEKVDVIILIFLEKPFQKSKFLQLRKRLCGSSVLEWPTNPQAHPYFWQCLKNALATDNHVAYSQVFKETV
Put plainly: Inhibition of human TLR7 expressed in HEK293 cells assessed as reduction in resiquimod-induced NFkappaB production at 1.5 to 5 uM incubated for 16 hrs by quanti-blue SEAP assay. In a few lines:
as §1

A further experiment has as its target T3, Toll-like receptor 7 (Homo sapiens, UniProt Q9NYK1).
T3 sequence (Q9NYK1 whole entry): T2 sequence (whole entry)
Put plainly: Inhibition of human TLR7 expressed in HEK293 cells assessed as reduction in R848-induced NFkappaB production incubated for 16 hrs by quanti-blue SEAP assay. In a few lines:
(§2)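 HEK 293-Blue cells stably expressing hTLR7 or hTLR8 with an inducible SEAP reporter were incubated 16 h with compound under 1 µg/mL R848 stimulation. SEAP was read at 620 nm. Data were normalized to the R848 control, and IC50 was taken from concentration-response curves. […] Mean ± s.d., n = 3 independent experiments.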

The target in another experiment is T4, Toll-like receptor 8 (Homo sapiens, UniProt Q9NR97).
T4 sequence (Q9NR97 whole entry): T1 sequence (whole entry)
Put plainly: Inhibition of human TLR8 expressed in HEK293 cells assessed as reduction in R848-induced NFkappaB production incubated for 16 hrs by quanti-blue SEAP assay. In a few lines: as §2

Regarding `C#Cc1cccc(F)c1C(=O)Nc1ccc(Oc2cc(C(F)(F)F)cc(C(F)(F)F)c2)cc1`, the inhibition in experiment [1] and in experiment [2] was 0% each time.
For the molecule `O=C(Nc1ccc(Oc2cc(C(F)(F)F)cc(C(F)(F)F)c2)cc1)c1ccc(I)cc1F`, the negative logarithm of the IC50 (pIC50) on Toll-like receptor 7 and at Toll-like receptor 8 was below 4.30 throughout.
On to `O=C(Nc1ccc(Oc2cc(C(F)(F)F)cc(C(F)(F)F)c2)cc1)c1c(F)c(F)c(F)c(F)c1F`, for which the inhibition in experiment [1] and in experiment [2] was 0% in each case.
Take `O=C(Nc1ccc(Oc2cc(C(F)(F)F)cc(C(F)(F)F)c2)cc1)c1c(F)cccc1F`: the inhibition in experiment [1] came out at 0%.
Take `O=C(Nc1ccc(Oc2cc(C(F)(F)F)cc(C(F)(F)F)c2)cc1)c1ccco1`: the inhibition in experiment [1] and in experiment [2] was 0% in each case.
Take `O=C(Nc1ccc(Oc2cc(Cl)cc(C(F)(F)F)c2)cc1)c1c(F)cccc1Cl`: on Toll-like receptor 8, the negative-log IC50 (pIC50) is 5.69.
Consider `Nc1ccc(C(=O)Nc2ccc(Oc3cc(C(F)(F)F)cc(C(F)(F)F)c3)cc2)c(F)c1`, for which the negative-log IC50 (pIC50) on Toll-like receptor 7 and at Toll-like receptor 8 was below 4.30 each time.
As for `O=C(Nc1ccc(Oc2cc(C(F)(F)F)cc(C(F)(F)F)c2)cc1)c1c(F)cccc1OC(F)(F)F`, the negative-log IC50 (pIC50) on Toll-like receptor 7 and at Toll-like receptor 8 was below 4.30 each time.
As to `O=C(Nc1ccc(Oc2cc(I)cc(C(F)(F)F)c2)cc1)c1c(F)cccc1Cl`, the pIC50 at Toll-like receptor 8 was below 5.30.
On to `O=[N+]([O-])c1c(Cl)cccc1Oc1ccc(-c2nnco2)cc1`, for which the negative-log IC50 (pIC50) at Toll-like receptor 8 was 6.11.
As for `O=C(Nc1ccc(Oc2cc(F)cc(C(F)(F)F)c2)cc1)c1c(F)cccc1Cl`, at Toll-like receptor 8, the negative-log IC50 (pIC50) was 5.80.
Consider `O=C(Nc1ccc(Oc2cc(C(F)(F)F)cc(C(F)(F)F)c2)cc1)c1c(F)cccc1Br`, for which the pIC50 at Toll-like receptor 7 is 6.00; on Toll-like receptor 8, 5.22.
Consider `O=C(Nc1ccc(Oc2cc(C(F)(F)F)cc(C(F)(F)F)c2)cc1)C1CCCCC1`, for which the inhibition in experiment [1] and in experiment [2] was 0% in each case.
Regarding `O=C(Nc1ccc(Oc2cc(O)cc(C(F)(F)F)c2)cc1)c1c(F)cccc1Cl`, the inhibition in experiment [1] and in experiment [2] was 0% in each case.
For `Nc1c(Cl)cccc1Oc1ccc(-c2nnco2)cc1`, the negative-log IC50 (pIC50) at Toll-like receptor 8 was 5.28.
Regarding `O=C(Nc1ccc(Oc2cc(C(F)(F)F)cc(C(F)(F)F)c2)cc1)c1sccc1Cl`, the pIC50 on Toll-like receptor 8 is 5.49. Further, the inhibition in experiment [2] is 0%.
For the molecule `O=C(Nc1ccc(Oc2cc(Br)cc(C(F)(F)F)c2)cc1)c1c(F)cccc1Cl`, the negative logarithm of the IC50 (pIC50) on Toll-like receptor 8 is 5.63.
As to `O=C(Nc1ccc(Oc2cc(C(F)(F)F)cc(C(F)(F)F)c2)cc1)c1ccc(O)cc1F`, the pIC50 at Toll-like receptor 8 was below 4.30. The inhibition in experiment [2] was found to be 0%.
With `N#Cc1c(Cl)cccc1Oc1ccc(-c2ncco2)cc1`, the inhibition in experiment [1] was found to be 0%.
With `Cc1nnc(-c2ccc(C(=O)Oc3cccc(Cl)c3C#N)cc2)o1`, the inhibition in experiment [1] amounted to 0%.
Consider `N#Cc1c(Cl)cccc1COc1ccc(-c2nnco2)cc1`, for which the pIC50 on Toll-like receptor 8 was 5.60.
Take `O=C(Nc1ccc(Oc2cc(C(F)(F)F)cc(C(F)(F)F)c2)cc1O)c1c(F)cccc1Cl`: at Toll-like receptor 8, the negative-log IC50 (pIC50) was 5.40. The inhibition in experiment [2] was found to be 0%.
With `c1ccc(Oc2ccc(-c3nnco3)cc2)cc1`, at Toll-like receptor 8, the pIC50 is 5.14.
As for `Fc1cccc(Cl)c1CNc1ccc(Oc2cc(C(F)(F)F)cc(C(F)(F)F)c2)cc1`, the pIC50 on Toll-like receptor 7 and at Toll-like receptor 8 was below 4.30 in each case.
For `O=C(Nc1ccc(Oc2cc(C(F)(F)F)cc(C(F)(F)F)c2)cc1O)c1c(F)cccc1I`, the pIC50 on Toll-like receptor 7 is 5.33; at Toll-like receptor 8, 5.58.
Take `O=C(Nc1cccc(Oc2cc(C(F)(F)F)cc(C(F)(F)F)c2)c1)c1c(F)cccc1Cl`: in experiment [2], the inhibition amounted to 0%.
Consider `N#Cc1c(Br)cccc1Oc1ccc(-c2nnco2)cc1`, for which the pIC50 at Toll-like receptor 8 is 6.06.
In the case of `O=C(Nc1ccc(Oc2cccc(C(F)(F)F)c2)cc1)c1c(F)cccc1Cl`, the figures for the negative-log IC50 (pIC50) at Toll-like receptor 7 and at Toll-like receptor 8 were 5.58 and 5.62, respectively.
As to `O=C(Nc1ccc(Oc2cc(C(F)(F)F)cc(C(F)(F)F)c2)cc1)c1ccccc1F`, the negative-log IC50 (pIC50) on Toll-like receptor 7 was below 4.30; at Toll-like receptor 8, 5.52.

In general, inhibition refers to the percentage by which the read-out fell short of the control. As a reminder, the pIC50 is −log10 of the IC50, conventionally taken in molar units.
